Data from ChEMBL document CHEMBL1137706, “Design, synthesis, and anti-tumor evaluation of novel symmetrical bis-benzimidazoles” (Eur J Med Chem, 2009).

Experiments:
Format in all cases: functional, cell-based
HeLa = test: Antitumor activity against human HeLa cells after 72 hrs by MTT assay
Procedure, shortened: (§1)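 Cells grown in RPMI1640 with 10% fetal bovine serum, seeded at 4.0 × 10^4 cells/well and left 4 h at 37 °C, 5% CO2 to adhere. Compound then added and incubation continued 72 h at 37 °C, 5% CO2. Viability read by standard MTT assay.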

SK-OV-3 = test: Antitumor activity against human SKOV3 cells after 72 hrs by MTT assay; conditions: SK-OV-3, 72 h; procedure, shortened: as §1
BGC-823 = test: Antitumor activity against human BGC823 cells after 72 hrs by MTT assay; conditions: BGC-823, 72 h; procedure, shortened: as §1

## CCOc1ccnc(CSc2nc3ccc(-c4ccc5nc(SCc6nccc(OCC)c6C)[nH]c5c4)cc3[nH]2)c1C
HeLa
  IC50: > 50 µM
SK-OV-3
  IC50: > 50 µM
BGC-823
  IC50: > 50 µM

## COc1ccnc(CSc2nc3ccc(-c4ccc5nc(SCc6nccc(OC)c6OC)[nH]c5c4)cc3[nH]2)c1OC
HeLa
  IC50: > 50 µM
SK-OV-3
  IC50: > 50 µM
BGC-823
  IC50: > 50 µM

## Clc1ccc(CSc2nc3ccc(-c4ccc5nc(SCc6ccc(Cl)nc6)[nH]c5c4)cc3[nH]2)cn1
HeLa
  IC50: > 50 µM
SK-OV-3
  IC50: > 50 µM
BGC-823
  IC50: > 50 µM

## c1ccc(CSc2nc3ccc(-c4ccc5nc(SCc6ccccn6)[nH]c5c4)cc3[nH]2)nc1
HeLa
  IC50: 7.1 µM
SK-OV-3
  IC50: 38.6 µM
BGC-823
  IC50: 16.4 µM

## c1cncc(CSc2nc3ccc(-c4ccc5nc(SCc6cccnc6)[nH]c5c4)cc3[nH]2)c1
HeLa
  IC50: > 50 µM
SK-OV-3
  IC50: 8.73 µM
BGC-823
  IC50: > 50 µM

## c1cc(CSc2nc3ccc(-c4ccc5nc(SCc6ccncc6)[nH]c5c4)cc3[nH]2)ccn1
HeLa
  IC50: 32.4 µM
SK-OV-3
  IC50: 2.81 µM
BGC-823
  IC50: 11 µM

## COc1c(Cl)ccnc1CSc1nc2ccc(-c3ccc4nc(SCc5nccc(Cl)c5OC)[nH]c4c3)cc2[nH]1
HeLa
  IC50: 45.4 µM
SK-OV-3
  IC50: > 50 µM
BGC-823
  IC50: > 50 µM

## COc1ccnc(CSc2nc3ccc(-c4ccc5nc(SCc6nccc(OC)c6C)[nH]c5c4)cc3[nH]2)c1C
HeLa
  IC50: > 50 µM
SK-OV-3
  IC50: > 50 µM
BGC-823
  IC50: > 50 µM

## Cc1c(OCC(F)(F)F)ccnc1CSc1nc2ccc(-c3ccc4nc(SCc5nccc(OCC(F)(F)F)c5C)[nH]c4c3)cc2[nH]1
HeLa
  IC50: 18.3 µM
SK-OV-3
  IC50: 23 µM
BGC-823
  IC50: > 50 µM

## COc1c(C)cnc(CSc2nc3ccc(-c4ccc5nc(SCc6ncc(C)c(OC)c6C)[nH]c5c4)cc3[nH]2)c1C
HeLa
  IC50: > 50 µM
SK-OV-3
  IC50: 2.95 µM
BGC-823
  IC50: > 50 µM

## CC(=O)O[C@H]1C(=O)[C@@]2(C)[C@H]([C@H](OC(=O)c3ccccc3)[C@]3(O)C[C@H](OC(=O)[C@H](O)[C@@H](NC(=O)c4ccccc4)c4ccccc4)C(C)=C1C3(C)C)[C@]1(OC(C)=O)CO[C@@H]1C[C@@H]2O [PACLITAXEL]
SK-OV-3
  IC50: 0.00134 µM
